These results are taken from ChEMBL document CHEMBL3826882, “Discovery of 1-((2R,4aR,6R,7R,7aR)-2-Isopropoxy-2-oxidodihydro-4H,6H-spiro[furo[3,2-d][1,3,2]dioxaphosphinine-7,2'-oxetan]-6-yl)pyrimidine-2,4(1H,3H)-dione (JNJ-54257099), a 3'-5'-Cyclic Phosphate Ester Prodrug of 2'-Deoxy-2'-Spirooxetane Uridine Triphosphate Useful for HCV Inhibition” (J Med Chem, 2016).

In series [1] the test system is Hepatocyte. Briefly: Drug level in human primary hepatocyte supernatant treated with JNJ-54257099 at 2 to 62.5 uM after 4 to 24 hrs using radiolabeled compound by HPLC analysis. In kind it is ADME, cell-based. Particulars: hepatocytes. Summed up: (§1)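 Study A: primary cultured hepatocytes (mouse, rat, dog, human) incubated with 2 or 62.5 µM 5'-[3H]-labelled prodrug for 4 and 24 h. Cell lysates were analysed for triphosphate. Supernatants were protein-precipitated and profiled by HPLC with radioactivity detection. Cyclic monophosphate was also assessed by LC/MS/MS.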

In series [2] the test system is Hepatocyte. Briefly: Drug level in rat primary hepatocyte supernatant treated with JNJ-54257099 at 2 to 62.5 uM after 4 to 24 hrs using radiolabeled compound by HPLC analysis. In kind it is ADME, cell-based. Particulars: hepatocytes. Summed up:
as §1

Series [3] relates to Hepatocyte. Briefly: Drug level in mouse primary hepatocyte supernatant treated with JNJ-54257099 at 2 to 62.5 uM after 4 to 24 hrs using radiolabeled compound by HPLC analysis. It is filed as ADME, cell-based. Particulars: hepatocytes. Summed up: as §1
Series [4] is described as follows: Drug level in dog primary hepatocyte supernatant treated with JNJ-54257099 at 2 to 62.5 uM after 4 to 24 hrs using radiolabeled compound by HPLC analysis. It is filed as ADME, cell-based, Canis lupus familiaris. Conditions: hepatocytes. The method in brief:
as §1

Series [5] deals with Hepatocyte. Briefly: Drug level in rat primary hepatocytes treated with JNJ-54257099 at 2 to 62.5 uM after 24 hrs using radiolabeled compound by LC-MS/MS analysis. In kind it is ADME, cell-based. Summed up:
as §1

Series [6] can be described thus: Drug level in dog primary hepatocytes treated with JNJ-54257099 at 2 to 62.5 uM after 4 hrs using radiolabeled compound by LC-MS/MS analysis. It is filed as ADME, cell-based, Canis lupus familiaris, Hepatocyte. The method in brief:
as §1

Another series deals with Cytochrome P450 3A4 (Homo sapiens, UniProt P08684). Briefly: Drug metabolism in baculovirus infected insect cell microsomes expressing human CYP3A4 assessed as CYP3A4-mediated intrinsic clearance per pmol CYP3A4 at 22.7 uM. Conditions: recombinant enzyme. In kind it is ADME. The method in brief: (§2)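 Incubation at 22.7 µM with human CYP3A4 supersomes. Intrinsic clearance (µL/min.pmol P450) and half-life (min) were determined.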
Chain of Cytochrome P450 3A4 (P08684 whole entry): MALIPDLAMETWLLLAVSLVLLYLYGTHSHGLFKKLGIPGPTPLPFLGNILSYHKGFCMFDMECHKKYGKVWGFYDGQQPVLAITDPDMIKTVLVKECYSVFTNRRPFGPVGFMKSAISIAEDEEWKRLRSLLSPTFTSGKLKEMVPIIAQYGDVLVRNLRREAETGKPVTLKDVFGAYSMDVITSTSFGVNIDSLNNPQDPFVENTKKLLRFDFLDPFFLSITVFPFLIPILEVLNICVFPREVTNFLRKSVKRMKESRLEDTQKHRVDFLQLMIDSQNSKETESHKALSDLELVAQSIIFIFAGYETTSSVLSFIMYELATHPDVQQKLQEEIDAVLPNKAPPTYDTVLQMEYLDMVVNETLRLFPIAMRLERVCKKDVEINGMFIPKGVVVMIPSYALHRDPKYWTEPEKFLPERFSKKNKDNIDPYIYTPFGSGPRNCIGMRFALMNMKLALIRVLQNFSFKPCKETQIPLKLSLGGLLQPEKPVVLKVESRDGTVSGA

A further series addresses CYP3A4 (Homo sapiens, UniProt P08684). Briefly: Drug metabolism in baculovirus infected insect cell microsomes expressing human CYP3A4 assessed as CYP3A4-mediated half life at 22.7 uM. In kind it is ADME. The method in brief: as §2
Series [7] deals with Hepatitis C virus. In words: Antiviral activity against HCV genotype 1b infected in human HuH7 cells assessed as inhibition of viral replication after 3 days by luciferase reporter gene assay. It is filed as functional, organism-based, Hepacivirus hominis. Conditions: Huh-7, 72 h. Summed up: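 HCV 1b subgenomic luciferase replicon (Huh7-luc, clone ET, adaptive mutations E1202G, T1280I, K1846T). 2,500 cells were incubated with compound over a 9-point, 1/4 dilution series for 3 days. Replication was read as luciferase activity.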
A general note: A reporter such as luciferase makes a cellular process visible.

Series [8] can be described thus: Cytotoxicity against human HuH7-CMV-Luc cells assessed as reduction in cell proliferation after 3 days by 5-bromo-2'-deoxyuridine incorporation assay. In kind it is cell-based, Huh-7. The method in brief: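 Huh7 cells at 1,500 cells/well, five serial compound dilutions in triplicate, 3 days of incubation. Proliferation was quantified as BrdU incorporation into DNA by ELISA.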

Series [9] deals with RNA-directed RNA polymerase (Hepacivirus hominis, UniProt O39930). In words: Inhibition of HCV RNA polymerase.
Chain of RNA-directed RNA polymerase (O39930 whole entry): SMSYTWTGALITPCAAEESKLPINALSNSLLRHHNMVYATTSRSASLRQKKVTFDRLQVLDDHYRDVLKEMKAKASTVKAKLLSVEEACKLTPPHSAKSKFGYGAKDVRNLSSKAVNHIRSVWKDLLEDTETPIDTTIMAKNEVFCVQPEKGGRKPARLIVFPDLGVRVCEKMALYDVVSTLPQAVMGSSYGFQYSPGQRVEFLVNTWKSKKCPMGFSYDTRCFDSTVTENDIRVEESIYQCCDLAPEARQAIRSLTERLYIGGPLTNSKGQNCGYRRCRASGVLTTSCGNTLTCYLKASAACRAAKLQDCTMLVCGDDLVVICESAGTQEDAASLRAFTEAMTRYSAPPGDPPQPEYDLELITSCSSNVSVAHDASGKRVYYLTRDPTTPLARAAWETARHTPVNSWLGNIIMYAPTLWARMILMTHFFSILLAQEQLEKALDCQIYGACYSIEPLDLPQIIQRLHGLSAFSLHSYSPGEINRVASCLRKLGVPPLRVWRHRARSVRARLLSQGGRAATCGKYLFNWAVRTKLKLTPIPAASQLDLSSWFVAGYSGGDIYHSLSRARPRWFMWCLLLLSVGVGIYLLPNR
For series [10], the system named is Hepatitis C virus. Briefly: Antiviral activity against HCV genotype 3a infected in homozygous cDNA-uPA chimeric SCID mouse bearing humanized hepatocytes assessed as change in HCV RNA level in serum at 100 mg/kg, po qd administered through gavage for 7 days by RT-PCR method. In kind it is functional, Hepacivirus hominis, Hepatocyte. Summed up:
(§3)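 Male chimeric SCID cDNA-uPA+/+ mice with human hepatocyte liver (≥70% replacement by blood human albumin) and serum HCV RNA >1.0×10^6 copies/mL the week before dosing. Oral gavage for 7 days in 20% HP-β-CD, 50-200 mg/kg QD or BID. Serum sampled pre-dose on days 1, 2, 3, 5 and 7. Real-time PCR; mean change in log10 copies/mL, day 7 vs day 1 pre-dose.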

Series [11] has as its system Hepatitis C virus. In words: Antiviral activity against HCV genotype 3a infected in homozygous cDNA-uPA chimeric SCID mouse bearing humanized hepatocytes assessed as reduction in HCV RNA level in serum administered through oral gavage once daily for 7 days by RT-PCR method. It is filed as functional, organism-based. Conditions: Hepacivirus hominis, Hepatocyte. Summed up:
as §3

The test system of series [12] is Hepatitis C virus. In words: Antiviral activity against HCV genotype 3a infected in homozygous cDNA-uPA chimeric SCID mouse bearing humanized hepatocytes assessed as reduction in HCV RNA level in serum administered through oral gavage twice daily daily for 7 days by RT-PCR method. Conditions: Hepacivirus hominis, Hepatocyte. It is filed as functional, organism-based. Summed up: as §3

Series [13] has as its system Hepatitis C virus. In words: Antiviral activity against HCV genotype 1a infected in homozygous cDNA-uPA chimeric SCID mouse bearing humanized hepatocytes assessed as change in HCV RNA level in serum at 100 mg/kg, po qd administered through gavage for 7 days by RT-PCR method. In kind it is functional, Hepacivirus hominis, subtype 1a, Hepatocyte. Summed up:
as §3

In series [14] the test system is Hepatocyte. Briefly: Drug level in human hepatocytes treated with JNJ-54257099 in presence of CYP2C8 and CYP2C9 inhibitor montelukast by LC-MS/MS analysis. It is filed as ADME, cell-based.
Series [15] deals with Hepatocyte. In words: Drug level in human hepatocytes treated with JNJ-54257099 in presence of PDE4 inhibitor rolipram by LC-MS/MS analysis. In kind it is ADME, cell-based.
Series [16] concerns Hepatocyte. In words: Drug level in human hepatocytes treated with JNJ-54257099 in presence of pan-PDE inhibitor ibudilast by LC-MS/MS analysis. In kind it is ADME, cell-based.
Series [17] concerns Hepatocyte. Briefly: Prodrug conversion in mouse cryopreserved hepatocytes assessed as 2'-deoxy-2'-spirooxetane uridine triphosphate level per million cells at 10 uM after 2 hrs by LC-MS/MS analysis. In kind it is ADME, cell-based. Summed up:
(§4)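 Plated cryopreserved hepatocytes (study B) incubated with 10 µM unlabeled prodrug for 2, 8 or 24 h. Triphosphate measured in cell lysates and expressed as pmol/million hepatocytes. Quantification limit 2 ng/10^6 cells.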

Series [18] relates to Hepatocyte. In words: Prodrug conversion in mouse cryopreserved hepatocytes assessed as 2'-deoxy-2'-spirooxetane uridine triphosphate level per million cells at 10 uM after 8 hrs by LC-MS/MS analysis. In kind it is ADME, cell-based. The method in brief:
as §4

Series [19] deals with Hepatocyte. In words: Prodrug conversion in mouse cryopreserved hepatocytes assessed as 2'-deoxy-2'-spirooxetane uridine triphosphate level per million cells at 10 uM after 24 hrs by LC-MS/MS analysis. It is filed as ADME, cell-based. The method in brief: as §4
For series [20], the system named is Hepatocyte. In words: Prodrug conversion in rat cryopreserved hepatocytes assessed as 2'-deoxy-2'-spirooxetane uridine triphosphate level per million cells at 10 uM after 2 hrs by LC-MS/MS analysis. In kind it is ADME, cell-based. Summed up:
as §4

In series [21] the test system is Hepatocyte. In words: Prodrug conversion in rat cryopreserved hepatocytes assessed as 2'-deoxy-2'-spirooxetane uridine triphosphate level per million cells at 10 uM after 8 hrs by LC-MS/MS analysis. In kind it is ADME, cell-based. Summed up:
as §4

Series [22] relates to Hepatocyte. In words: Prodrug conversion in rat cryopreserved hepatocytes assessed as 2'-deoxy-2'-spirooxetane uridine triphosphate level per million cells at 10 uM after 24 hrs by LC-MS/MS analysis. In kind it is ADME, cell-based. The method in brief: as §4
Series [23] in a line: Prodrug conversion in dog cryopreserved hepatocytes assessed as 2'-deoxy-2'-spirooxetane uridine triphosphate level per million cells at 10 uM after 2 hrs by LC-MS/MS analysis. In kind it is ADME, cell-based, Canis lupus familiaris, Hepatocyte. Summed up: as §4
Series [24] is described as follows: Prodrug conversion in dog cryopreserved hepatocytes assessed as 2'-deoxy-2'-spirooxetane uridine triphosphate level per million cells at 10 uM after 8 hrs by LC-MS/MS analysis. In kind it is ADME, cell-based, Canis lupus familiaris, Hepatocyte. Summed up: as §4
A short description of series [25]: Prodrug conversion in dog cryopreserved hepatocytes assessed as 2'-deoxy-2'-spirooxetane uridine triphosphate level per million cells at 10 uM after 24 hrs by LC-MS/MS analysis. In kind it is ADME, cell-based, Canis lupus familiaris, Hepatocyte. The method in brief: as §4
Series [26] has as its system Hepatocyte. In words: Prodrug conversion in human cryopreserved hepatocytes assessed as 2'-deoxy-2'-spirooxetane uridine triphosphate level per million cells at 10 uM after 2 hrs by LC-MS/MS analysis. It is filed as ADME, cell-based. Summed up:
as §4

For series [27], the system named is Hepatocyte. Briefly: Prodrug conversion in human cryopreserved hepatocytes assessed as 2'-deoxy-2'-spirooxetane uridine triphosphate level per million cells at 10 uM after 8 hrs by LC-MS/MS analysis. In kind it is ADME, cell-based. Summed up:
as §4

Series [28] deals with Hepatocyte. In words: Prodrug conversion in human cryopreserved hepatocytes assessed as 2'-deoxy-2'-spirooxetane uridine triphosphate level per million cells at 10 uM after 24 hrs by LC-MS/MS analysis. In kind it is ADME, cell-based. Summed up: as §4

Structures are written as SMILES. Some results are limits rather than exact numbers.

Chain of CYP3A4 (P08684 whole entry): as the sequence (P08684 whole entry) above

Turning to `O=c1ccn([C@@H]2O[C@@H]3COP(=O)(O)O[C@H]3[C@]23CCO3)c(=O)[nH]1`, the Drug metabolism entry (in the series with Hepatocyte [1]; in the series with Hepatocyte [2]; with Hepatocyte [3]; in [4]; in the series with Hepatocyte [5]; in [6]) was “metabolite_detected” each time.

Broadly, the half-life is how long it takes for the measured level to halve. What is called EC50 is the concentration giving half of the maximal effect. Broadly, the CC50 is the concentration giving 50% cytotoxicity. As to `CCOc1nc(N)nc2c1ncn2[C@@H]1O[C@@H]2CO[P@](=O)(OC(C)C)O[C@H]2[C@@]1(C)F`, the CL at Cytochrome P450 3A4 was determined as 0.1 µL/min. On CYP3A4, the half-life at 22.7 µM was found to be 76 min. Also, the EC50 in the series on Hepatitis C virus [7] came to 300 nM. Also, in series [8], the CC50 at 72 h is above 100 µM.

What is called IC50 is the concentration needed to halve the response being measured. One may read the Ki as a dissociation constant, usually derived from enzyme kinetics or from competition with a known ligand. As for `O=c1ccn([C@@H]2O[C@H](COP(=O)(O)OP(=O)(O)OP(=O)(O)O)[C@@H](O)[C@]23CCO3)c(=O)[nH]1`, in series [9], the IC50 is 1000 nM and the Ki came to 130 nM.

As for `CC(C)OC(=O)[C@H](C)N[P@](=O)(OC[C@H]1O[C@@H](n2ccc(=O)[nH]c2=O)[C@](C)(F)[C@@H]1O)Oc1ccccc1` [SOFOSBUVIR], the Activity in the series with Hepatitis C virus [10] is -0.97; in the series with Hepatitis C virus [11] it was “Dose-dependent effect”; in the series on Hepatitis C virus [12] it was “Dose-dependent effect”; in the series with Hepatitis C virus [13], -2.14.

Consider `O=c1ccn([C@@H]2O[C@H](COP(=O)(O)O)[C@@H](O)[C@]23CCO3)c(=O)[nH]1`, for which the Drug metabolism entry (in the series with Hepatocyte [5]; in series [6]; with Hepatocyte [14]; in the series on Hepatocyte [15]; with Hepatocyte [16]) was “metabolite_detected” throughout.

Regarding `CCCCOC(=O)[C@H](C)NP(=O)(OC[C@H]1O[C@@H](n2ccc(=O)[nH]c2=O)[C@@]2(CCO2)[C@@H]1O)Oc1ccccc1` (stereo partly drawn), the CC50 at 72 h in [8] is above 100 µM. Also, the Drug metabolism in the series with Hepatocyte [17] came to 0.028 pmol; with Hepatocyte [18], 0.066 pmol; in the series with Hepatocyte [19], 0.023 pmol; in the series on Hepatocyte [20] it was 0.025 pmol; with Hepatocyte [21], 0.058 pmol; in the series with Hepatocyte [22], 0.013 pmol. Further, the Drug metabolism in series [23] was determined as 0.01 pmol; in [24] it was 0.021 pmol; in series [25] it was 0.007 pmol; with Hepatocyte [26], 0.044 pmol; in the series with Hepatocyte [27], 0.257 pmol; in the series with Hepatocyte [28] it was 0.173 pmol.

Consider `O=c1ccn([C@@H]2O[C@H](CO)[C@@H](O)[C@]23CCO3)c(=O)[nH]1`, for which the Drug metabolism result (in the series with Hepatocyte [1]; with Hepatocyte [2]; in the series with Hepatocyte [3]; in [4]) was “metabolite_detected” throughout.
